Inconclusive results are not listed. Calls of active or inactive are those of the source.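 The calls were made as follows, unless noted: active = growth inhibition above 25% in both replicates, a cutoff set 3 SD above the mean; inconclusive = above 25% in only one replicate; inactive = the rest.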
Legend:
[1] = OD615 S. cerevisiae growth inhibition, permissive medium, pilot counter-assay, permissive growth control for S. cerevisiae lifespan shortening project (AID 705); settings: OD615, 24 h, at 10 µM, stronger effect = higher value
Outline: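 System – S. cerevisiae with engineered DeaD lifespan system · Buffer or medium – SC raffinose/galactose permissive medium · Schedule – cells pre-grown 4 h, then 24 h compound exposure, 30 °C humidified · Technique – culture turbidity as optical density at 615 nm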

[2] = Restrictive medium S. cerevisiae growth inhibition, OD615, pilot screen of yeast lifespan reduction project, restrictive growth control (AID 706;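 active = growth inhibition above a set limit, 3 SD over mean compound inhibition, in both replicates, cut at about 43% in these data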;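 also: modified DeaD lifespan yeast strain shifted to restrictive glucose medium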); settings: OD615, 48 h, at 10 µM, stronger effect = higher value
Outline: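 Material: engineered S. cerevisiae DeaD strain / Medium: glucose-based CSMM-D restrictive medium / Compound: single dose of 10 µM compound final, 0.25% DMSO / Timing: 4 h pre-incubation, 48 h exposure at 30 °C / Technique: OD615 absorbance reading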

[3] = viability gain of MRP-1-high H69AR cells under doxorubicin, pilot screen, MRP-1 activator project, CellTiter-Glo, duplicate (AID 807;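 active = viability increase at or above a cutoff of the median across tested compounds plus 3 SD, cut at about 8.5% in these data, passing the limit was not always enough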;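 also: compound pretreatment 18-22 h then 72 h combined with doxorubicin; 0% = doxorubicin alone and 100% = vehicle without doxorubicin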); settings: H69AR viability with doxorubicin, CellTiter-Glo luminescence; at 10 µM; stronger effect = higher value
[4] = growth suppression of beta-catenin knockout HCT116, pilot screen, human colon tumor cells (AID 823;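 active = cell viability at or below a set limit in both duplicate runs, the limit being the all-compound median minus 4 SD, cut at about 23% in these data, passing the limit was not always enough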;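 also: 0% = wells killed by 20 µM Hyamine and 100% = untreated DMSO cell wells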); settings: CellTiter-Glo, 60 h, at 10 µM, stronger effect = lower value
[5] = growth suppression of PTEN-deleted HCT116, pilot screen, cell-based, HCT116 clonal line, CellTiter-Glo (AID 824;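 active = viability at or below 27.92% in each of two runs, the all-compound median minus 4 SD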;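 also: 0% = 20 µM Hyamine control and 100% = vehicle cell control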); settings: 60 h, at 10 µM, stronger effect = lower value
[6] = inhibitors of the yeast RAM network, pilot screen, dse1pr::URA3 reporter, 5-FOA selection (AID 869;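 active = inhibition over a set limit, the all-compound mean plus 3 SD, in both replicate runs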;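 also: 0% = DMSO wells with no growth and 100% = 10 µM 1-NA-PP1 with full growth; RAM network block rescues cells from 5-FOA so hits raise OD615 growth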); settings: S. cerevisiae dse1pr::URA3 5-FOA growth, OD615, 2 d; at 10 µM; stronger effect = higher value; strain carries analog-sensitive mutant Cbk1 kinase
[7] = RAM signaling pathway blockade in yeast – S. cerevisiae, Pdr1DBD-CYC8 efflux-inhibited sensitized strain, primary screen (AID 1298;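 active = RAM network inhibition above 8.4% in each of two replicates, 3 SD over the compound average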;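 also: 0% = DMSO untreated cells without growth and 100% = 10 µM 1-NA-PP1 full growth; higher means more yeast growth rescued from 5-FOA killing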); settings: S. cerevisiae cbk1-as DSE1-URA3 strain, 5-FOA growth OD615, 2 d; at 50 µM; stronger effect = higher value

O=C(c1cc(-c2cccc(O)c2)on1)N1CCOCC1
inactive: growth inhibition [1] 1.27% | growth inhibition [2] 7.52% | viability increase [3] 0.64% | viability [4] 107% | viability [5] 98.4% | inhibition [6] 2.15% | RAM network inhibition [7] 2.22%

COc1ccc(OCC(=O)Nc2cc(-c3nn4c(C)nnc4s3)ccc2C)cc1
inactive: growth inhibition [1] 0.16% | growth inhibition [2] 0.525% | viability increase [3] -1.72% | viability [4] 106% | viability [5] 94% | inhibition [6] 0.755% | RAM network inhibition [7] 5.36%

Cc1ccc(S(=O)(=O)NCc2ccco2)cc1C
inactive: growth inhibition [1] -1.9% | growth inhibition [2] -6.06% | viability increase [3] -3.83% | viability [4] 100% | viability [5] 97.2% | inhibition [6] 0.075% | RAM network inhibition [7] 2.42%

COc1cccc(C2c3c(oc4ccccc4c3=O)C(=O)N2CCCN2CCOCC2)c1 (stereo not given)
inactive: growth inhibition [1] -10.5% | growth inhibition [2] -5.13% | viability increase [3] -3.16% | viability [4] 95.1% | viability [5] 93.1% | inhibition [6] 1.13% | RAM network inhibition [7] 2.84%

O=C(NCC1CCCO1)c1ccc2c(=O)n(CCc3ccccc3)c(=O)[nH]c2c1 (stereo not given)
inactive: growth inhibition [1] -3.02% | growth inhibition [2] -27% | viability increase [3] -1.15% | viability [4] 104% | viability [5] 102% | inhibition [6] 4.28% | RAM network inhibition [7] 3.8%

CC(C)c1nnc(NC(=O)CN2C(=O)c3ccccc3C2=O)s1
inactive: growth inhibition [1] -5.71% | growth inhibition [2] -6.92% | viability increase [3] -1.95% | viability [4] 96.3% | viability [5] 89.1% | inhibition [6] 1.61% | RAM network inhibition [7] 3.84%

CCn1cc(Cl)c(C(=O)Nc2nc3ccccc3n2CCN2CCCCC2)n1
inactive: growth inhibition [1] -5% | growth inhibition [2] 13.4% | viability increase [3] -4.57% | viability [4] 88.8% | viability [5] 92.2% | inhibition [6] 0.905% | RAM network inhibition [7] 2.98%

COc1ccc(C2C3=C(CCCC3=O)Nc3nc(SCc4ccc(C(=O)O)cc4)nn32)cc1OC (stereo not given)
inactive: growth inhibition [1] -7.69% | growth inhibition [2] -1.59% | viability increase [3] -0.88% | viability [4] 92.8% | viability [5] 95.3% | inhibition [6] 3.18% | RAM network inhibition [7] 3.48%

O=C(CN(C1CCCCC1)S(=O)(=O)c1ccc(F)cc1)NCCCO
inactive: growth inhibition [1] -6.21% | growth inhibition [2] 2.23% | viability increase [3] -0.51% | viability [4] 103% | viability [5] 98.1% | inhibition [6] 1.75% | RAM network inhibition [7] 1.27%

O=C1c2oc3ccc(F)cc3c(=O)c2C(c2ccncc2)N1CCN1CCOCC1 (stereo not given)
inactive: growth inhibition [1] 3.02% | growth inhibition [2] 3.27% | viability increase [3] 0.53% | viability [4] 110% | viability [5] 99.2% | inhibition [6] 1.26% | RAM network inhibition [7] 0.47%

COc1cc(Br)c(CC(=O)O)cc1OC
inactive: growth inhibition [1] -24.6% | growth inhibition [2] -13.7% | viability increase [3] -0.03% | viability [4] 98.2% | viability [5] 97.1% | inhibition [6] 2.38% | RAM network inhibition [7] 3.76%

CCOC(=O)c1ccc(Nc2cc(C)nc3nc(C)nn23)cc1
inactive: growth inhibition [1] -5.61% | growth inhibition [2] 4.27% | viability increase [3] -4.45% | viability [4] 103% | viability [5] 103% | inhibition [6] 0.015% | RAM network inhibition [7] 1%

c1cncc(-c2nc3ccccn3c2Nc2ccc3c(c2)OCCO3)c1
inactive: growth inhibition [1] -1.86% | growth inhibition [2] 9.11% | viability increase [3] -2.32% | viability [4] 99.6% | viability [5] 94.4% | inhibition [6] 1.04% | RAM network inhibition [7] 4.54%

CC1(C)CC2CC(C)(CN2C(=O)c2cc(-c3ccccc3O)on2)C1 (stereo not given)
inactive: growth inhibition [1] -11.4% | growth inhibition [2] -4.57% | viability increase [3] -5.87% | viability [4] 75.5% | viability [5] 61.9% | inhibition [6] 2.44% | RAM network inhibition [7] 6.15%

CC1CCN(S(=O)(=O)N2CCC(C(=O)N3CCC(N(C)CC4CCCO4)CC3)CC2)CC1 (stereo not given)
inactive: growth inhibition [1] -0.85% | growth inhibition [2] -5.09% | viability increase [3] -1.16% | viability [4] 90.6% | viability [5] 95.3% | inhibition [6] 2.09% | RAM network inhibition [7] 0.73%

Source: PubChem BioAssay
